Source: ChEMBL document CHEMBL1141218, “Further structure-activity relationship studies of piperidine-based monoamine transporter inhibitors: effects of piperidine ring stereochemistry on potency. Identification of norepinephrine transporter selective ligands and broad-spectrum transporter inhibitors” (J Med Chem, 2005)

Experiments:
[1] = biological target: Sodium-dependent serotonin transporter (Rattus norvegicus, UniProt P31652); assay: Ability to inhibit [3H]5-HT uptake through SERT in rat synaptosomes; assay type: subcellular, Brain
Summary of the method: (§1)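 Uptake inhibition values given as Ki. Each experiment tested six drug concentrations in triplicate, with two to four independent experiments per compound. Values are means ± SEM.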

[2] = biological target: Sodium-dependent dopamine transporter (Rattus norvegicus, UniProt P23977); assay: Ability to inhibit [3H]DA uptake through DAT in rat synaptosomes; assay type: subcellular, Brain; summary of the method: as §1
[3] = biological target: Monoamine transporters; serotonin & dopamine (Rattus norvegicus) (UniProt P31652+P23977); assay: Selectivity towards rat SERT over DAT; assay type: protein assay
[4] = biological target: Norepinephrine transporter (Rattus norvegicus, UniProt Q9WTR4); assay: Ability to inhibit [3H]NE uptake through NET in rat synaptosomes; assay type: subcellular, Brain; summary of the method: as §1
Norepinephrine transporter, sequence (Q9WTR4 whole entry): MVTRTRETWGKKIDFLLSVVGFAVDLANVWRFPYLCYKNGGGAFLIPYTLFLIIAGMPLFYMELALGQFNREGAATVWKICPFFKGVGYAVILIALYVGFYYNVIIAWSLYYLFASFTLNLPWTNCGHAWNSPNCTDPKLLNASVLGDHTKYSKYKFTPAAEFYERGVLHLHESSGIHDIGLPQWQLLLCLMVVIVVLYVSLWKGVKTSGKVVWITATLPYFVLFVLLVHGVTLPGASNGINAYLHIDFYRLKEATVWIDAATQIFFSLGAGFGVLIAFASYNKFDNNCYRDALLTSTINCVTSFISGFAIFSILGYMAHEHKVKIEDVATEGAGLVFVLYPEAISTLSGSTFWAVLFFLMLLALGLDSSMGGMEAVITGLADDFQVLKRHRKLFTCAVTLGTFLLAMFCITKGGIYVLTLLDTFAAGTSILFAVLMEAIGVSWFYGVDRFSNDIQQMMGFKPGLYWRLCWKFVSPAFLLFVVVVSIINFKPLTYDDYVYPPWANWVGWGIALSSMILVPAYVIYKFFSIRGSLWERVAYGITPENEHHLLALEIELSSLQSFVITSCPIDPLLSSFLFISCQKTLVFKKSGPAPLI

Sodium-dependent serotonin transporter, sequence (P31652 whole entry): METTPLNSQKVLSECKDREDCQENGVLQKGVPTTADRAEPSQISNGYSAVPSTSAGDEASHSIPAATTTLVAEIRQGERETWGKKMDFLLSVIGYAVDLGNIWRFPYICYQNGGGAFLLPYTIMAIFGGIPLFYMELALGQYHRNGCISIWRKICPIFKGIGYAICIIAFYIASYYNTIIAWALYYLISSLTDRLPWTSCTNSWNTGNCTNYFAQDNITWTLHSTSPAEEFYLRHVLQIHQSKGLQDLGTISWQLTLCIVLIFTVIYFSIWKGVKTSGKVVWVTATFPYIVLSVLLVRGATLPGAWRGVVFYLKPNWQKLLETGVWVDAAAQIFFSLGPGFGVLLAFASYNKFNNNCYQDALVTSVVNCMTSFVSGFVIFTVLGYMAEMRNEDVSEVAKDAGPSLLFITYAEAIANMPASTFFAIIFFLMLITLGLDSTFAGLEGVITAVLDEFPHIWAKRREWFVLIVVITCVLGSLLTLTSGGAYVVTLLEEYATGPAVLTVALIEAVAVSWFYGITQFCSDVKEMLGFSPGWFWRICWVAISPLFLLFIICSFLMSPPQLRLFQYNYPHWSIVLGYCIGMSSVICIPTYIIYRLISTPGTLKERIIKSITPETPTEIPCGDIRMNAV
Monoamine transporters; serotonin & dopamine (Rattus norvegicus), sequence (P23977 whole entry, looked up): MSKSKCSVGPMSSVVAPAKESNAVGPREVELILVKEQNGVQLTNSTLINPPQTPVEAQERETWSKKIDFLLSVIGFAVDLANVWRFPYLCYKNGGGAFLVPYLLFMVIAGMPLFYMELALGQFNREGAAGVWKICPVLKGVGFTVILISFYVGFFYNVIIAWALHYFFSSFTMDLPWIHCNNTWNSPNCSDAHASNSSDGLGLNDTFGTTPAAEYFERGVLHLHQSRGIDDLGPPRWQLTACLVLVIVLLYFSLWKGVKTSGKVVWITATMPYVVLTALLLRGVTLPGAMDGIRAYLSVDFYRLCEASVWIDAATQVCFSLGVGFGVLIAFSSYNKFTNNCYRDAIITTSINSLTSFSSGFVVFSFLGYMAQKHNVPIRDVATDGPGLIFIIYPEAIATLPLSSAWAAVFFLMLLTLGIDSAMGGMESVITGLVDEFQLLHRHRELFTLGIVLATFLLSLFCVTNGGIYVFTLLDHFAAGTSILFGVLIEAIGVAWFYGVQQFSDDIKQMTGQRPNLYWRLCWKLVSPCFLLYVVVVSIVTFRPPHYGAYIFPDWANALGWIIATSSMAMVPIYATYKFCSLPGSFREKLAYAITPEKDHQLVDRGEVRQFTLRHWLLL
Monoamine transporters; serotonin & dopamine (Rattus norvegicus), sequence (P31652 whole entry, looked up): as the sequence (P31652 whole entry) above
Sodium-dependent dopamine transporter, sequence (P23977 whole entry): as the sequence (P23977 whole entry, looked up) above

Row | Structure (SMILES) | Ki [1] | Ki [2] | Ratio Ki [3] | Ki [4]
1 | CN1CC[C@@H](c2ccc(Cl)cc2)[C@@H](CSCC(=O)N(C)C)C1 | 173 nM | 176 nM | 0.98 | 47 nM
2 | CN1CC[C@H](c2ccc(Cl)cc2)[C@H](CSCC(N)=O)C1 | 21 nM | 54 nM | 0.39 | 69 nM
3 | CC(C)NC(=O)CSC[C@@H]1CN(C)CC[C@@H]1c1ccc(Cl)cc1 | 154 nM | 13 nM | 11.5 | 16 nM
4 | CN1CC[C@@H](c2ccc(Cl)cc2)[C@H](CSCCO)C1 | 129 nM | 185 nM | 0.69 | 123 nM
5 | CN1CC[C@H](c2ccc(Cl)cc2)[C@H](CSCC(=O)N(C)C)C1 | 8.8 nM | 17 nM | 0.53 | 63 nM
6 | CN1CC[C@@H](c2ccc(Cl)cc2)[C@@H](CSCC(=O)NCCc2ccccc2)C1 | 121 nM | 112 nM | 1.08 | 100 nM
7 | COC(=O)[C@H]1CN(C)CC[C@H]1c1ccc(Cl)cc1 | 56 nM | 1560 nM | 0.04 | 415 nM
8 | CN1CC[C@H](c2ccc(Cl)cc2)[C@H](CSCCO)C1 | 185 nM | 37 nM | 5 | 26 nM
9 | CN1CC[C@@H](c2ccc(Cl)cc2)[C@@H](CSCC(=O)Nc2cccc3ccccc23)C1 | 108 nM | 102 nM | 1.06 | 101 nM
10 | CN1CC[C@H](c2ccc(Cl)cc2)[C@H](CSCC(=O)NCc2ccccc2)C1 | 23 nM | 3.9 nM | 5.81 | 85 nM
11 | CC(=O)OCCSC[C@@H]1CN(C)CC[C@H]1c1ccc(Cl)cc1 | 130 nM | 536 nM | 0.24 | 52 nM
12 | COC(=O)CSC[C@@H]1CN(C)CC[C@H]1c1ccc(Cl)cc1 | 69 nM | 2620 nM | 0.03 | 57 nM
13 | CC(C)NC(=O)CSC[C@H]1CN(C)CC[C@H]1c1ccc(Cl)cc1 | 36 nM | 142 nM | 0.25 | 11 nM
14 | CC(C)NC(=O)CSC[C@@H]1CN(C)CC[C@H]1c1ccc(Cl)cc1 | 138 nM | 663 nM | 0.21 | 67 nM
15 | COC(=O)CSC[C@@H]1CN(C)CC[C@@H]1c1ccc(Cl)cc1 | 182 nM | 38 nM | 4.88 | 22 nM
16 | CNC(=O)CSC[C@H]1CN(C)CC[C@H]1c1ccc(Cl)cc1 | 1770 nM | 215 nM |  | 
17 | CN1CC[C@@H](c2ccc(Cl)cc2)[C@@H](CSCCOC(=O)c2ccccc2)C1 | 270 nM | 1470 nM | 0.18 | 143 nM

Row | Structure (SMILES) | Ki [1] | Ki [2] | Ratio Ki [3] | Ki [4]
18 | CN1CC[C@@H](c2ccc(Cl)cc2)[C@@H](CSCC(=O)Nc2ccccc2)C1 | 91 nM | 80 nM | 1.13 | 1060 nM
19 | CN1CC[C@@H](c2ccc(Cl)cc2)[C@H](CSCC(N)=O)C1 | 545 nM | 1100 nM | 0.49 | 53 nM
20 | CC(=O)OCCSC[C@H]1CN(C)CC[C@H]1c1ccc(Cl)cc1 | 125 nM | 177 nM | 0.71 | 610 nM
21 | CN1CC[C@@H](c2ccc(Cl)cc2)[C@H](CSCC(=O)N(C)C)C1 | 186 nM | > 3000 nM | < 0.06 | 218 nM
22 | CNC(=O)CSC[C@@H]1CN(C)CC[C@@H]1c1ccc(Cl)cc1 | 347 nM | 311 nM |  | 
23 | CN1CC[C@@H](c2ccc(Cl)cc2)[C@@H](CSCC(=O)NCc2ccccc2)C1 | 22 nM | 302 nM | 0.07 | 54 nM
24 | CN1CC[C@@H](c2ccc(Cl)cc2)[C@H](CSCCOC(=O)c2ccccc2)C1 | 71 nM | 378 nM | 0.19 | 56 nM
25 | CN1CC[C@@H](c2ccc(Cl)cc2)[C@H](CSCC(=O)NCc2ccccc2)C1 | 753 nM | 1570 nM | 0.48 | 32 nM
26 | CN1CC[C@@H](c2ccc(Cl)cc2)[C@@H](CSCC(=O)N2CCCCC2)C1 | 572 nM | > 3000 nM | < 0.19 | 134 nM
27 | CN1CC[C@@H](c2ccc(Cl)cc2)[C@@H](CSCCO)C1 | 305 nM | 160 nM | 1.91 | > 3000 nM
28 | COC(=O)CSC[C@H]1CN(C)CC[C@H]1c1ccc(Cl)cc1 | 403 nM | 598 nM | 0.67 | 98 nM
29 | CN1CC[C@H](c2ccc(Cl)cc2)[C@H](CSCC(=O)N2CCCCC2)C1 | 42 nM | 34 nM | 1.22 | 13 nM
30 | CC(=O)OCCSC[C@@H]1CN(C)CC[C@@H]1c1ccc(Cl)cc1 | 469 nM | 46 nM | 10.1 | 30 nM
31 | CN1CC[C@@H](c2ccc(Cl)cc2)[C@H](CSCC(=O)N2CCCCC2)C1 | 190 nM | > 3000 nM | < 0.06 | 82 nM
32 | CNC(=O)CSC[C@@H]1CN(C)CC[C@H]1c1ccc(Cl)cc1 | 116 nM | 164 nM |  | 
33 | CN1CC[C@@H](c2ccc(Cl)cc2)[C@H](CSCC(=O)NCCc2ccccc2)C1 | 68 nM | 23 nM | 2.97 | 178 nM
